Screening results (PubChem)
Compounds with a hit are over-represented: about 4.5% of the library has one in this group of screens.
OX1R antag-1 = antagonists of human orexin 1 receptor (OX1R); AID 485270; inhibition, % at 6.6 µM; OX1R-expressing cells, FRET antagonist read-out; 330,000 tested, 1.8% active; in the data active means inhibition mostly above about 38%, no sharp cut-off; inactive means mostly below about 40%;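 further: 0% = agonist challenge alone and 100% = reference antagonist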
Target sequence (O43613 whole entry, looked up): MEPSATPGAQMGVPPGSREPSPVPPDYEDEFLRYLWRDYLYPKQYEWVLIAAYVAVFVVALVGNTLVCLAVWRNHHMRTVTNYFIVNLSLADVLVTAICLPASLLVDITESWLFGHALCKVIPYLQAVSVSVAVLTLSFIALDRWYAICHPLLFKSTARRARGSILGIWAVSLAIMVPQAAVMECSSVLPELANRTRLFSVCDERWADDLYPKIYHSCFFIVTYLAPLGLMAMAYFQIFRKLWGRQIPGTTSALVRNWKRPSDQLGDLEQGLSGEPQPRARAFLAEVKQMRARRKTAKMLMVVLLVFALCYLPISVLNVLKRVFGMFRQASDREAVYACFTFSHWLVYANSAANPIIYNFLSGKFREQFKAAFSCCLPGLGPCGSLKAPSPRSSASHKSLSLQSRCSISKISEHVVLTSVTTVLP
TAAR1 antagonist = antagonists of human TAAR1 | Q96RJ0 | CHO RD-HGA16 TAAR1, Fluo-8 calcium fluorescence, antagonist | inhibition, % at 3 µM | 360,000 tested, 1.5% active | AID 624466;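 active means inhibition above a per-plate cutoff, the mean inhibition of test compounds on that plate plus 3 SD, cut at about 49% in these data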;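 further: 0% = DMSO plus EC80 beta-PEA response and 100% = DMSO alone without agonist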
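Assay system: CHO-derived RD-HGA16 cells stably expressing human TAAR1 plus Gα16. Timing: 140 s kinetic read after compound, 140 s after agonist. Technique: kinetic Fluo-8 calcium fluorescence measurement. Measure: % inhibition of agonist calcium response.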
OX1R antag-2 = human HCRTR1 antagonism. 330,000 tested, 0.43% active. inhibition, % at 5 µM. O43613. AID 434989. CHO/OX1R cells, Fluo-8 calcium fluorescence, orexin A;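 active means inhibition above its plate's threshold, mean inhibition of all tested compounds on the plate plus 3 SD, cut at about 37% in these data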;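 further: 0% = orexin A challenge wells and 100% = SB-334867-A antagonist wells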
GPR7 antagonist = human neuropeptides B/W receptor 1 antagonism; P48145; GPR7-expressing cells, fluorescence antagonist assay; inhibition, % at 4.4 µM; 290,000 tested, 1.1% active; AID 1861; in the data active means inhibition above about 16%, passing the limit was not always enough;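 further: cells stimulated with the agonist NPW; 0% = agonist with vehicle and 100% = vehicle without agonist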
TAAR1 ag = human TAAR1 agonism; CHO RD-HGA16 TAAR1, Fluo-8 calcium fluorescence; vehicle wells 0%, saturating PEA agonist 100%; activation, % at 3 µM; 360,000 tested, 0.99% active; AID 624467;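 active means activation above the mean activation of all test compounds in the run plus 3 SD, cut at about 38% in these data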
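test system = CHO RD-HGA16 cells carrying human TAAR1 plus Gα16 | schedule = 17-24 h seeding, 75 min 37 °C dye, 30 min RT | compound dosing = 3 µM single concentration | control set = DMSO and PEA EC100 | replicates = n 1 | signal = Fluo-8 fluorescence, 5 s baseline then 140 s kinetic read | measure = percent activation vs PEA EC100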
CHO parental Ca = signal in parental CHO cells, OX1R antagonist counter-screen | parental CHO-K1, ATP-induced calcium, Fluo-8 fluorescence | inhibition, % at 5.6 µM | 330,000 tested, 0.63% active | AID 463079;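 active means inhibition above that plate's mean sample inhibition plus 3 SD, cut at about 26% in these data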;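 further: 0% = ATP-challenged DMSO wells and 100% = DMSO wells without ATP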
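Test system: untransfected parental CHO cell line. Compound: one dose, 5.6 µM nominal. Detection: intracellular calcium via Fluo-8 no-wash fluorescent dye. Measure: % inhibition. Benchmarks: ATP-challenged DMSO wells low, unchallenged DMSO wells high.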
TAAR1 ag confirm = human TAAR1 agonism, confirmed; 2,400 tested, 82% active; AID 651783; CHO RD-HGA16 TAAR1, Fluo-8 calcium fluorescence; scaled: DMSO 0%, maximal phenethylamine 100%; shares compounds with TAAR1 ag; activation, % at 3 µM;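 active means activation above a cutoff set at the run's mean compound activation plus 3 SD, cut at about 39% in these data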
Ga16 nonsel ag = counter-screen for TAAR1 agonists: nonselective agonists in parental cells | shares compounds with TAAR1 ag | CHO-Ga16 parental, Fluo-8 calcium fluorescence; normalized to maximal ATP response, DMSO zero | activation, % at 3 µM | 2,400 tested, 50% active | AID 651787;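 active means activation above the run cutoff, the mean activation over all tested wells plus 3 SD, cut at about 12% in these data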;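 further: 0% = DMSO wells and 100% = maximal ATP response on the peak over basal ratio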
TAAR1 desensitize = TAAR1 response desensitization, agonist counter-screen; shares compounds with TAAR1 ag; CHO RD-HGA16 hTAAR1, Fluo-8 calcium, beta-PEA response inhibition; inhibition, % at 3 µM; 2,400 tested, 46% active; AID 651951;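 active means inhibition above the run cutoff, the mean inhibition of all test compounds plus 3 SD, cut at about 49% in these data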;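 further: beta-PEA stimulus applied at its EC80; loss of beta-PEA calcium signal after compound pretreatment read as receptor desensitization; 0% = DMSO with beta-PEA at EC80 and 100% = DMSO alone without agonist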
Ga16 antag count = nonselective Ga16 antagonist in TAAR1 agonist counter-screen. CHO-Ga16 ATP-induced calcium, Fluo-8 fluorescence. 2,400 tested, 39% active. AID 651952. inhibition, % at 3 µM. shares compounds with TAAR1 ag;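 active means inhibition above the plate's mean compound inhibition plus 3 SD, computed per plate, cut at about 22% in these data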;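 further: 0% = EC80 ATP with DMSO and 100% = DMSO wells without ATP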
* hit, by the source's call; . = no result shown.

SMILES	OX1R antag-1	TAAR1 antagonist	OX1R antag-2	GPR7 antagonist	TAAR1 ag	CHO parental Ca	TAAR1 ag confirm	Ga16 nonsel ag	TAAR1 desensitize	Ga16 antag count
O=C(COc1ccc(F)cc1)NNC(=O)c1cc2ccccc2oc1=O	57	.	-24	-10	.	-14	.	0	.	4
CSCCC(NC(=O)c1ccco1)C(=O)NCc1ccc2c(c1)OCO2 (stereo not drawn)	.	0	.	.	3	.	.	.	.	.
O=S(=O)(c1ccc(Oc2ccc(S(=O)(=O)N(CCO)CCO)cc2)cc1)N(CCO)CCO	5	-12	-3	4	2	-7	.	.	.	.
CCC(C)c1ccc(NC(=S)NC2CCN(Cc3ccccc3)CC2)cc1 (stereo not drawn)	2	1	-3	2	58*	3	45*	19*	39	27*
O=C(NCCc1ccccc1)C(=O)NCC1OCCCN1S(=O)(=O)c1cccs1 (stereo not drawn)	24	41	-7	-17	68*	-22	97*	16*	74*	11
COc1ccc(C(=O)NNC(=S)NC(=O)c2cccc([N+](=O)[O-])c2)cc1	10	17	-16	.	66*	-17	88*	64*	36	26*
Cc1c(C(=O)N2CCC(C)CC2)oc2ccc3c(c12)C(O)CC1(CCCCC1)O3 (stereo not drawn)	5	2	-32	-9	-1	-10	.	.	.	.
CC(OC(=O)CC1Sc2ccccc2NC1=O)C(=O)N(C)Cc1ccccc1 (stereo not drawn)	.	5	.	.	4	.	.	.	.	.
COc1ccc(C(=O)NNC(=S)NC(=O)C(C)(C)C)cc1	5	98*	62*	16	145*	58*	106*	90*	48	44*
O=c1[nH]nc(Br)c(=O)n1C(c1ccccc1)c1ccccc1	.	16	.	.	71*	.	47*	26*	18	10
Cc1cc(N/N=C/c2ccccc2)nc(NCc2ccccc2)n1	22	28	-14	5	51*	-9	63*	17*	39	18
COC(=O)[C@@H](Cc1ccccc1)N[C@H](/C=C/c1ccccc1)[C@@H](O)Cc1ccccc1	.	14	.	.	-1	.	.	.	.	.
COc1cccc(C(=O)NCC(C)(C)SCc2ccc(F)cc2)c1	-7	-10	-14	-8	-3	-7	.	.	.	.
Cc1cc(C)c(C#N)c(SCC(=O)c2cc(C)n(CCc3ccccc3)c2C)n1	28	52*	-4	-8	91*	46*	93*	2	100*	17
Cc1cc2nc(C3CCCN(C(=S)Nc4ccccc4C)C3)[nH]c2cc1C (stereo not drawn)	16	-12	1	-6	-2	-17	.	.	.	.
OC[C@@H]1CN(Cc2cccc(C(F)(F)F)c2)C[C@H](n2cnc3c(NCc4ccc(F)cc4)ncnc32)O1	.	30	.	.	8	.	.	.	.	.
C#CCNC(=O)C[C@H]1C[C@@]2(C(=O)OC)C(=C[C@H](COCc3ccccc3)O[C@@H]2C)N(Cc2ccc3c(c2)OCO3)C1=O	.	-21	.	.	4	.	.	.	.	.
O=C(c1cccc(F)c1)N1CCN(c2cccc(C(F)(F)F)c2)CC1	2	-2	-12	-3	2	-16	.	.	.	.
COc1cccc(NC(=O)N2CCc3ccccc3C2)c1	11	-1	-20	2	46*	-2	53*	1	14	10
CCn1ncc(-c2ccnc3cc(C(=O)O)nn23)c1C	22	7	-14	4	1	-14	.	.	.	.
